Measurements reported in ChEMBL document CHEMBL1136530, “Synthesis, stereochemical assignment and biological activity of a novel series of C-4" modified aza-macrolides” (2003).
Converted amounts (≈) assume the structure as drawn.

Key:
Format in all cases: functional
[1] = test system: Escherichia coli; assay: Minimum inhibitory concentration against Escherichia coli
[2] = test system: Mus musculus; assay: In vivo effective dose against Pasteurella multocida infection in mouse
How it was run: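 Mice infected with P. multocida serotype 5A. Subcutaneous dosing 0.5 h post-infection at 5 to 80 mg/kg. ED50 calculated from the number of mice surviving four days after infection.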

[3] = test system: Pasteurella multocida; assay: Minimum inhibitory concentration against Pasteurella multocida
How it was run: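 P. multocida strain 59A0067 (turkey origin), grown overnight on BHI plates; colonies in saline at OD625 0.09 (0.5 McFarland), diluted 1:100 in BHI broth. Two-fold serial dilutions in BHI microdilution, about 5×10⁵ cfu/mL final, 37 °C for 18 h. MIC is the lowest concentration with A600 ≤ 0.025.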

Row | SMILES | MIC [1] [µg/mL] | ED50 [2] [mg/kg] | MIC [3] [µg/mL]
1 | CC[C@H]1OC(=O)[C@H](C)[C@@H](O[C@H]2C[C@@](C)(OC)[C@@](O)(c3ccccn3)[C@H](C)O2)[C@H](C)[C@@H](O[C@@H]2O[C@H](C)C[C@H](N(C)C)[C@H]2O)[C@](C)(O)C[C@@H](C)CN[C@H](C)[C@@H](O)[C@]1(C)O | 3.13 (≈ 3.85 µM) | > 40 | 0.78 (≈ 0.961 µM)
2 | CC[C@H]1OC(=O)[C@H](C)[C@@H](O[C@H]2C[C@@](C)(OC)[C@@](O)(c3nccn3C)[C@H](C)O2)[C@H](C)[C@@H](O[C@@H]2O[C@H](C)C[C@H](N(C)C)[C@H]2O)[C@](C)(O)C[C@@H](C)CN(C)[C@H](C)[C@@H](O)[C@]1(C)O | 0.39 (≈ 0.47 µM) | – | 0.05 (≈ 0.0603 µM)
3 | CC[C@H]1OC(=O)[C@H](C)[C@@H](O[C@H]2C[C@@](C)(OC)[C@@](O)(c3ccccc3)[C@H](C)O2)[C@H](C)[C@@H](O[C@@H]2O[C@H](C)C[C@H](N(C)C)[C@H]2O)[C@](C)(O)C[C@@H](C)CN[C@H](C)[C@@H](O)[C@]1(C)O | 12.5 (≈ 15.4 µM) | – | 3.13 (≈ 3.86 µM)
4 | C#C[C@@]1(O)[C@H](C)O[C@@H](O[C@H]2[C@H](C)[C@@H](O[C@@H]3O[C@H](C)C[C@H](N(C)C)[C@H]3O)[C@](C)(O)C[C@@H](C)CN(C)[C@H](C)[C@@H](O)[C@](C)(O)[C@@H](CC)OC(=O)[C@@H]2C)C[C@@]1(C)OC | 0.78 (≈ 1.01 µM) | 33 | 0.1 (≈ 0.129 µM)
5 | C=CC[C@@]1(O)[C@H](C)O[C@@H](O[C@H]2[C@H](C)[C@@H](O[C@@H]3O[C@H](C)C[C@H](N(C)C)[C@H]3O)[C@](C)(O)C[C@@H](C)CN[C@H](C)[C@@H](O)[C@](C)(O)[C@@H](CC)OC(=O)[C@@H]2C)C[C@@]1(C)OC | 0.78 (≈ 1.01 µM) | 58 | < 0.1
6 | CC[C@H]1OC(=O)[C@H](C)[C@@H](O[C@H]2C[C@@](C)(OC)[C@@](O)(CCO)[C@H](C)O2)[C@H](C)[C@@H](O[C@@H]2O[C@H](C)C[C@H](N(C)C)[C@H]2O)[C@](C)(O)C[C@@H](C)CN[C@H](C)[C@@H](O)[C@]1(C)O | 6.25 (≈ 8.02 µM) | – | 0.39 (≈ 0.501 µM)
7 | CC[C@H]1OC(=O)[C@H](C)[C@@H](O[C@H]2C[C@@](C)(OC)[C@@](O)(C#CCN(C)C)[C@H](C)O2)[C@H](C)[C@@H](O[C@@H]2O[C@H](C)C[C@H](N(C)C)[C@H]2O)[C@](C)(O)C[C@@H](C)CN(C)[C@H](C)[C@@H](O)[C@]1(C)O | 0.39 (≈ 0.47 µM) | 40 | 0.1 (≈ 0.12 µM)
8 | CC[C@H]1OC(=O)[C@H](C)[C@@H](O[C@H]2C[C@@](C)(OC)[C@@](O)(c3ccco3)[C@H](C)O2)[C@H](C)[C@@H](O[C@@H]2O[C@H](C)C[C@H](N(C)C)[C@H]2O)[C@](C)(O)C[C@@H](C)CN[C@H](C)[C@@H](O)[C@]1(C)O | 1.56 (≈ 1.95 µM) | 72 | 0.2 (≈ 0.25 µM)
9 | CC[C@H]1OC(=O)[C@H](C)[C@@H](O[C@H]2C[C@@](C)(OC)[C@@](O)(CCCOC)[C@H](C)O2)[C@H](C)[C@@H](O[C@@H]2O[C@H](C)C[C@H](N(C)C)[C@H]2O)[C@](C)(O)C[C@@H](C)CN(C)[C@H](C)[C@@H](O)[C@]1(C)O | 1.56 (≈ 1.9 µM) | > 80 | 0.1 (≈ 0.122 µM)
10 | C#C[C@@]1(O)[C@H](C)O[C@@H](O[C@H]2[C@H](C)[C@@H](O[C@@H]3O[C@H](C)C[C@H](N(C)C)[C@H]3O)[C@](C)(O)C[C@@H](C)CN[C@H](C)[C@@H](O)[C@](C)(O)[C@@H](CC)OC(=O)[C@@H]2C)C[C@@]1(C)OC | 3.13 (≈ 4.12 µM) | 24 | < 0.1
11 | CC[C@H]1OC(=O)[C@H](C)[C@@H](O[C@H]2C[C@@](C)(OC)[C@@](O)(C#CCOC)[C@H](C)O2)[C@H](C)[C@@H](O[C@@H]2O[C@H](C)C[C@H](N(C)C)[C@H]2O)[C@](C)(O)C[C@@H](C)CN(C)[C@H](C)[C@@H](O)[C@]1(C)O | 0.39 (≈ 0.477 µM) | 29 | 0.05 (≈ 0.0612 µM)
12 | CC[C@H]1OC(=O)[C@H](C)[C@@H](O[C@H]2C[C@@](C)(OC)[C@@](O)(C#CCN(C)C)[C@H](C)O2)[C@H](C)[C@@H](O[C@@H]2O[C@H](C)C[C@H](N(C)C)[C@H]2O)[C@](C)(O)C[C@@H](C)CN[C@H](C)[C@@H](O)[C@]1(C)O | 1.56 (≈ 1.91 µM) | 22 | 0.2 (≈ 0.245 µM)
13 | CCCC[C@@]1(O)[C@H](C)O[C@@H](O[C@H]2[C@H](C)[C@@H](O[C@@H]3O[C@H](C)C[C@H](N(C)C)[C@H]3O)[C@](C)(O)C[C@@H](C)CN[C@H](C)[C@@H](O)[C@](C)(O)[C@@H](CC)OC(=O)[C@@H]2C)C[C@@]1(C)OC | 12.5 (≈ 15.8 µM) | – | 0.78 (≈ 0.986 µM)
14 | CCC[C@@]1(O)[C@H](C)O[C@@H](O[C@H]2[C@H](C)[C@@H](O[C@@H]3O[C@H](C)C[C@H](N(C)C)[C@H]3O)[C@](C)(O)C[C@@H](C)CN[C@H](C)[C@@H](O)[C@](C)(O)[C@@H](CC)OC(=O)[C@@H]2C)C[C@@]1(C)OC | 1.56 (≈ 2.01 µM) | 81 | 0.2 (≈ 0.257 µM)
